A selection: hits, their analogues and other compounds. The true share with any hit is near 3.8%.
Xi reactivation: X-chromosome reactivation activator; XiGFP mouse fibroblasts, % GFP-positive cells imaging, 3 d; cells co-treated with 5-aza-dC sensitizer; scaled so ellipticine positive control = 100%; activation, % at 7.58 µM; hit rate 0.055% among 360,000; AID 743238;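 active = mean normalized replicate activation at least 10% and every replicate at or above 10%; inconclusive = only one of the two criteria met; inactive = mean below 10% and not all replicates reach 10%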;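 note: 0% = median of on-plate neutral control wells and 100% = ellipticine 6 µM median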
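Material: SV40-immortalized XiGFP fibroblast cells, line 68-5-11 | Buffer or medium: DMEM containing 5-aza-dC | Dosing: One concentration, pinned | Times: 3 d treatment, 15 min room-temperature fixation | Controls: Ellipticine 6 µM positive control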
FN deposition inh: fibronectin deposition inhibition; AH1F fibroblasts, Alexa488-fibronectin deposition fluorescence, overnight; hit rate 0.086% among 350,000; inhibition, % at 12.6 µM; AID 743247;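 active = mean inhibition across replicates of 30% or more, regardless of how many single replicates reach that level; inconclusive = mean under 30% yet at least half of replicates reach 30%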;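 note: positive control wells lacked labelled fibronectin entirely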
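Assay system: AH1F fibroblasts / Quantity: 10000 cells per well / Medium: DMEM plus 2% serum, read in PBS / Reagent: labelled fibronectin 24 nM / Dosing: single dose, pinned / Times: 1 h cell attachment, overnight exposure to compound and label / Signal: fluorescence, ex 485 nm, em 525 nm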
DENV2 CPE: DENV2-induced cell death inhibition | DENV2-infected cells, cytopathic effect rescue, plate reader | CPE inhibition, % at 9.99 µM | hit rate 1.7% among 350,000 | AID 651640; in the data active = CPE inhibition above about 20%, passing the limit was not always enough; inconclusive = no clear call, values can overlap the other calls; tested in BHK-21 cells;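 note: 0% = median of neutral control wells and 100% = median of positive control wells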
SIRT5 inh: blocks human SIRT5 desuccinylation of peptide; AID 652115; inhibition, % at 15 µM; Purified SirT5, succinyl-peptide AMC, trypsin-coupled fluorescence; Q9NXA8; hit rate 1.1% among 330,000; in the data active = inhibition above about 15%; inconclusive = no clear call, values can overlap the other calls
Target sequence (Q9NXA8 whole entry, looked up): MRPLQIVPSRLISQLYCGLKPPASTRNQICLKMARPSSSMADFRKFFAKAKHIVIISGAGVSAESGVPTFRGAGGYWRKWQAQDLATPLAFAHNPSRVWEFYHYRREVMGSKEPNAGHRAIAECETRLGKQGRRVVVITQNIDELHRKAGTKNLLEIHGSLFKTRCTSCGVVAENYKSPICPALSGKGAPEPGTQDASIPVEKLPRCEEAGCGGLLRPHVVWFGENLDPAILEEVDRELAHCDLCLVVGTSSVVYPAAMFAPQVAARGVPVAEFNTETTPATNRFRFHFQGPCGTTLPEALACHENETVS
ARNT-TACC3 inh: ARNT/TACC3 interaction disruption; Q9Y6A5; AlphaScreen His-ARNT PAS-B/GST-TACC3 binding, luminescence; TACC3 fragment carries E629A point mutation; inhibition, % at 9.99 µM; hit rate 0.66% among 390,000; AID 623870;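 active = mean inhibition of replicates at least 50% and at least half of replicates each reaching 50%; inconclusive = half or more replicates reach 50% but mean below 50%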;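 note: 0% = complete ARNT plus TACC3 wells and 100% = ARNT alone without TACC3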
FGF22 binding: binders of recombinant human FGF22 by thermal shift. Q9HCT0. SYPRO orange fluorescence; percent of sucrose octasulfate shift, DMSO zero. activity (Tm shift, normalised), % at 9.99 µM. hit rate 1.5% among 340,000. AID 651658;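 active = mean Tm shift, scaled 0 neutral to 100 positive control, at about 1.3% or above, every replicate too, limit read from the data; inconclusive = no clear call, values can overlap the other calls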
Target sequence (Q9HCT0 whole entry, looked up): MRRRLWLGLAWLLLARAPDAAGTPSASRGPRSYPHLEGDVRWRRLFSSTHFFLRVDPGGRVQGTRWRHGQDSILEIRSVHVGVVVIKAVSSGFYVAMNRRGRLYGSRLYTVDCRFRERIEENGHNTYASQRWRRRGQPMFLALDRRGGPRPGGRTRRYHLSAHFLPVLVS
* hit, by the source's call; ? = inconclusive; · = no result given.

SMILES | Xi reactivation | FN deposition inh | DENV2 CPE | SIRT5 inh | ARNT-TACC3 inh | FGF22 binding
CNC[C@@H]1OCCCC[C@@H](C)Oc2ccc(NC(=O)Nc3c(C)noc3C)cc2C(=O)N([C@H](C)CO)C[C@H]1C | -1.1 | · | 21.8* | 2.0 | -5.7 | 0.2
C=CCNC(=O)/C(C#N)=C/c1ccccc1Cl | 0.0 | -3.2 | · | 0.8 | -14.8 | 43.3*
CCC(C)c1ccccc1O (stereo not given) | · | · | 4.3 | · | · | 0.1
Cc1ccc(S(=O)(=O)N(CC(=O)NCc2ccccc2Cl)C(=O)N2CCN(C)CC2)cc1 | 0.0 | -7.6 | -4.0 | -1.6 | -2.0 | -0.1
CN1[C@@H]2c3ccc(C4=CCCCC4)c(=O)n3C[C@H]1[C@H](CO)[C@H]2C(=O)NCc1cc(F)cc(F)c1 | 0.1 | · | -0.7 | -18.2 | 2.7 | 0.1
Cc1ccc(S(=O)(=O)N(C)C[C@H]2Oc3ccc(NC(=O)Nc4ccccc4)cc3CC(=O)N([C@H](C)CO)C[C@@H]2C)cc1 | 23.3* | · | -11.9 | 3.2 | 6.7 | -0.1
CCC(=O)N1[C@@H]2c3ccc(-c4ccccc4)c(=O)n3C[C@H]1[C@H](CO)[C@H]2C(=O)N1CCCCC1 | 0.0 | · | ? | -30.3 | -18.3 | 0.1
C[C@@H]1CCCCO[C@@H](CN(C)Cc2ccc3c(c2)OCO3)[C@@H](C)CN([C@@H](C)CO)C(=O)c2cc(NS(=O)(=O)c3ccc(F)cc3)ccc2O1 | 0.2 | -4.9 | 3.5 | 10.3 | 2.7 | ·
CNC1=C(N(C(C)=O)c2ccc(Br)cc2)C(=O)c2ccccc2C1=O | -0.1 | 19.2 | · | · | 45.8* | ·
C[C@H]1CN([C@@H](C)CO)S(=O)(=O)c2ccc(/C=C/c3ccccc3)cc2O[C@@H]1CN(C)C(=O)NC1CCCC1 | -0.6 | 9.0 | -3.9 | 31.9* | 3.6 | -0.5
CC(C)C#Cc1cnc2c(c1)C(=O)N([C@@H](C)CO)C[C@@H](C)[C@H](CN(C)C(=O)CN1CCOCC1)O2 | -0.2 | -11.3 | -6.8 | -2.3 | -2.4 | 0.0
O=C(C[C@@H]1CC[C@H]2[C@@H](COC[C@H](O)CN2Cc2cc(F)ccc2F)O1)N[C@H]1CCN(Cc2ccccc2)C1 | 0.4 | -2.1 | 1.3 | -1.3 | -3.1 | 0.1
O=C1O[C@@H](c2ccccc2)[C@@H](c2ccccc2)N2[C@@H](c3ccccc3OCCO)[C@]3(C(=O)Nc4ccc(C#CC5=CCCCC5)cc43)[C@@H](C(=O)N3CCN(c4ncccn4)CC3)[C@H]12 | · | · | 8.1 | 16.5* | 27.1 | ·
COCCCNCCCCOc1c(Cl)cc(C)cc1Br | · | 2.1 | · | -6.3 | 0.2 | ·
Cc1cccc(CSc2nnc(-c3ccccn3)n2N)c1 | · | -11.7 | · | · | 45.4* | ·
C[C@@H]1CCCCO[C@H](CN(C)Cc2ccccc2)[C@H](C)CN([C@H](C)CO)C(=O)c2cc(NS(C)(=O)=O)ccc2O1 | -1.0 | · | · | · | · | ·
CCCCCCCCN1C(=O)[C@H](CC(=O)NCC2CCCCC2)C[C@@]2(C(=O)OCC)CCC=C12 | 0.2 | 2.9 | -0.3 | 21.8* | · | -0.2
Cc1c(NC(=O)Cc2cccs2)cccc1[N+](=O)[O-] | 0.1 | · | · | -7.4 | -3.4 | 0.4
Cc1ccc(NC(=O)C(OC(=O)c2ccc(O)cc2)c2ccccc2)cc1Cl (stereo not given) | 0.0 | -5.6 | 17.8 | -1.5 | · | 77.6*
C[C@H]1CN([C@@H](C)CO)S(=O)(=O)c2ccc(C#CC3CCCC3)cc2O[C@H]1CN(C)C | 0.6 | 5.6 | 32.0* | 0.3 | 18.1 | 0.3
C[C@H]1CN([C@@H](C)CO)C(=O)c2cc(NC(=O)Nc3ccc(F)cc3)ccc2O[C@@H]1CN(C)S(C)(=O)=O | 6.1 | · | -1.2 | 1.7 | -4.8 | -0.2
CCOC(=O)C1=CN(Cc2cccc(Br)c2)S(=O)(=O)N(C)C1C (stereo not given) | 0.1 | · | 37.4* | 42.4* | -1.1 | -0.4
Cc1ccccc1-c1ccc([C@H]2[C@@H](CO)N3C(=O)CN(C(=O)Nc4ccc(F)cc4)C[C@H]23)cc1 | 0.0 | · | 5.2 | 0.5 | · | ·
Nc1ccc(CC(N)c2csc(Nc3cc(Oc4ccccc4)ncn3)n2)cc1 (stereo not given) | -0.1 | 2.7 | 46.2* | -0.4 | · | -0.1
Cc1ccc(S(=O)(=O)N(C)C[C@@H]2Oc3ccc(NC(=O)CCCN(C)C)cc3C(=O)N([C@@H](C)CO)C[C@@H]2C)cc1 | 1.2 | 2.2 | 4.5 | 5.5 | 2.1 | -0.3
SMILES | Xi reactivation | FN deposition inh | DENV2 CPE | SIRT5 inh | ARNT-TACC3 inh | FGF22 binding
COc1ccc(S(=O)(=O)Nc2cccc3c2O[C@@H](CN(C)C)[C@@H](C)CN([C@@H](C)CO)C3=O)cc1 | -0.8 | · | -1.9 | -2.5 | -12.7 | -0.1
COc1ccc(S(=O)(=O)N(C)C[C@@H]2Oc3c(NC(=O)CCCCCC(=O)Nc4ccccc4N)cccc3C(=O)N([C@H](C)CO)C[C@H]2C)cc1 | 0.1 | · | 32.1* | 1.9 | · | -0.4
CCN(CC)CCN(C(=O)Cn1nnc(-c2ccc(C)o2)n1)C(C(=O)NC1CCCC1)c1ccc(F)cc1 (stereo not given) | · | -3.3 | -3.3 | -1.9 | · | 0.1
Cc1c(C(=O)OCC(O)=C(C#N)c2nc3ccccc3[nH]2)oc2ccc(Br)cc12 | 0.0 | -0.9 | -0.7 | 30.5* | 24.7 | -0.3
O=C(c1ccc(OC2CCN(Cc3ccccn3)CC2)cc1)N1CCCCO1 | 0.0 | · | 3.6 | -4.7 | 5.1 | 43.1*
CCCC(O)(c1ccc(Cl)cc1)C(CN1CCOCC1)c1ccccc1 (stereo not given) | 0.0 | -11.0 | 11.5 | · | 45.7* | -0.3
CCCC#Cc1ccc2c(c1)O[C@H](CN(C)C(=O)c1ccccc1F)[C@H](C)CN([C@@H](C)CO)S2(=O)=O | -0.5 | -3.9 | 6.7 | 18.8* | 0.6 | -0.9
COc1ccc(S(=O)(=O)Nc2ccc3c(c2)C(=O)N([C@@H](C)CO)C[C@@H](C)[C@H](CN(C)C(=O)Nc2ccc(F)cc2)OCCCC[C@@H](C)O3)cc1 | -0.1 | · | 3.7 | 8.1 | -12.9 | 18.3*
COc1cccc(NC(=O)N2C[C@@H](O)COC[C@H]3O[C@H](CC(=O)NC4Cc5ccccc5C4)CC[C@@H]32)c1 | 0.1 | -9.4 | 3.1 | -1.7 | 1.2 | 0.3
CO[C@H]1CN(C)C(=O)c2ccc(NC(C)=O)cc2OC[C@H](C)N(C(=O)C2CCC2)C[C@@H]1C | 0.0 | -17.7 | 30.1* | 4.2 | · | ·
CCS(=O)(=O)N(C)C[C@H]1OCc2ccccc2-c2c(n(C)c3ccccc23)C(=O)N([C@H](C)CO)C[C@H]1C | -0.2 | -11.3 | 9.3 | -4.8 | 6.2 | 0.0
Cc1cccc(/C=N/NC(=O)c2ccncc2)n1 | 0.0 | 0.1 | ? | -3.3 | 62.6* | 0.1
COc1ccc2c3c([nH]c2c1)[C@H](CO)N(C(=O)CN1CCOCC1)CC31CN(CC2CCCC2)C1 | 0.0 | · | -5.1 | -1.3 | · | -0.1
Oc1c(CN2CCCCC2)ccc2cccnc12 | 1.3 | -1.8 | -4.4 | -3.9 | 88.6* | -0.7
C[C@H](CO)N1C[C@H](C)[C@H](CN(C)C(=O)CCCN(C)C)OCc2cn(nn2)CCCC1=O | 0.5 | 2.5 | -5.0 | 17.2* | 1.9 | -0.4
CC(CNC(=O)[C@H]1O[C@@H](n2cnc3c(=O)[nH]c(N)nc32)[C@H](O)[C@@H]1O)c1ccccc1 (stereo not given in full) | 0.2 | 6.8 | 67.9* | 0.3 | · | 0.1

Assay outcomes: PubChem, Broad Institute
